Variants at the floor of the assay were thinned out.
B1: tRNA (parent)
chain: GUUCCGUUGGCGUAAUGGUAACGCGUCUCCCUCCUAAGGAGAAGACUGCGGGUUCGAGUCCCGUACGGAACG

Variants of: B1
Assay: yeast fitness relative to wild type (ratio to wild type); higher = fitter; tRNA-Arg(CCU), competitive growth, 37 C, YPD
Summary of the method: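 Amplicons of the tRNA-Arg(CCU) gene were sequenced, 100-nucleotide paired-end, from the start population and from each end population of a pooled yeast competition. The competition, in six parallel replicates, lasted 24 hours in YPD at 37°C. Fitness relative to wild type was calculated from changes in genotype frequencies. Genotypes had to have ≥ 100 starting reads, and estimates < 0.5 were set to 0.5.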

With GUUCCGUUGGCGUCAUGGUAACGCGUGUCCCUCCUAAGGAGAAGACUGCGGGUUCGAGUCCCGUACGGAUCG [A14C C27G A70U] as the variant, how does the yeast fitness read?
Its yeast fitness is 0.54.

For GUUCCGUUGGCGUCAUGGUAACGCGUCUUCCUCCUAAGGAGAAGACUGCGGAUUGGAGUCCCGUACGGAACG [A14C C29U G52A C55G], which yeast fitness is on record?
Its yeast fitness is ≤ 0.5.

With GUUCCGUUGGCGUCAUGGUAACGCGUCUACCUCCUAAGGAGAAGACUGCAGGUUCGAGUCCCGUACGGAACG [A14C C29A G50A] as the variant, how does the yeast fitness read?
Its yeast fitness is 0.576.

Which yeast fitness does the source give for GUUCCGUUGGCGUCAUGGUAACGCGUCUCCCUCCUAAGGAGAAGUCUACGGGUUCGAGUCCCGUACGGUACG [A14C A45U G48A A69U] here?
Its yeast fitness is ≤ 0.5.

With GUUCCGUUGGCGUCAUGGUAACGCGUCUCCCUCCUAAGGAGAAGACUGCGGGUUCGAGUCCCGUACGGUACG [A14C A69U] as the variant, how does the yeast fitness read?
Its yeast fitness is 0.763.

Which yeast fitness does the source give for GUUCCGUUGGCGUCAUGGUAACGAGUCUCCCUCCUAAGGGGAAGACUGAGGGUUCGAGUCGCGUACGGAACG [A14C C24A A40G C49A C61G] here?
Its yeast fitness is ≤ 0.5.

With GUUCCGUUGGCGUCAUGGUAACGCGUGGCCCUCCUAAGGAGAAGACUGCGGGUUCGAGUCCCGUACGGAACG [A14C C27G U28G] as the variant, how does the yeast fitness read?
The yeast fitness was ≤ 0.5.

For GUUCCGUUGGCGUCAUGGUAACGCGUGUCCCUCCCAAGGAGAAGAGUGCGGGUUCGAGUCCCGUGCGGAACG [A14C C27G U35C C46G A65G], which yeast fitness is on record?
The yeast fitness was ≤ 0.5.

With GUUCCGUUGGCGUCAUGGUAACGCGUAUCCAUCCUAAGGAGAAGACUGCGGGUUCGAGUCCCAUACGGAACG [A14C C27A C31A G63A] as the variant, how does the yeast fitness read?
The yeast fitness was ≤ 0.5.

Which yeast fitness does the source give for GUUCCGUUGGCGUCAUGGUAACGCGUGUCCCUCCUAAGGAGAAGACUGCGGGUUCGAGUCCCGUACGGAACG [A14C C27G] here?
The yeast fitness was 0.574.

With GUUCCGUUGGCGUCAUGGUAACGCGUCUCGCUCCUAGGGAGAAGGCUGCAGGUUCGAGCCCCGUACCGAACG [A14C C30G A37G A45G G50A U59C G67C] as the variant, how does the yeast fitness read?
The yeast fitness was ≤ 0.5.

For GUUCCGUUGGCGUCAUGGUAACGCGUGUCCCUACUAAGGAGAAGUCUGCGGGUUCGAGUCCCCUACGGGACG [A14C C27G C33A A45U G63C A69G], which yeast fitness is on record?
Its yeast fitness is ≤ 0.5.

Which yeast fitness does the source give for GUUCCGUUGGCGUCAUGGUAAAGCGUCUCCCUCCUAAGGAGAAGACUGCGGGUUGGAGUCCCGUACGGAACG [A14C C22A C55G] here?
The yeast fitness was ≤ 0.5.

With GUUCCGUUGGCGUCAUGGUAAGGCGUCUCCCUCCUAAGGAGAAGACUGCGGCUUCGAGUCCCGUUCGGAACG [A14C C22G G52C A65U] as the variant, how does the yeast fitness read?
The yeast fitness was ≤ 0.5.

With GUUCCGUUGGCGUCAUGGUAACGCGUCUCACUCCUAAGGUGAAGACUGCGGGUUCGAGUCCCGUACGGAACG [A14C C30A A40U] as the variant, how does the yeast fitness read?
Its yeast fitness is ≤ 0.5.

For GUUCCGUUGGCGUCAUGGUAACGCGUUUCCCUCCUAAGGAGAAGAUUGCGGCUUCGAGUCCCGUACGGAACG [A14C C27U C46U G52C], which yeast fitness is on record?
Its yeast fitness is ≤ 0.5.

Which yeast fitness does the source give for GUUCCGUUGGCGUCAUGGUAACGCGUUUCCCUCCUAAGGAGAAGACCGCGGGUUCGAGUGCCGUACGGAACG [A14C C27U U47C C60G] here?
The yeast fitness was 0.641.

Which yeast fitness does the source give for GUUCCGUUGGCGUCAUGGUAACGCGUAUCCCUCCUAAGAAGAAGACUGCGGGUUUGAGUCCCGUACGGAGCG [A14C C27A G39A C55U A70G] here?
Its yeast fitness is ≤ 0.5.

With GUUCCGUUGGCGUCAUGGUAAUGCGUCUCCCUCCUAAGGAGAAGACUGCGGGUUUGAGUCGGGUACGGAACG [A14C C22U C55U C61G C62G] as the variant, how does the yeast fitness read?
Its yeast fitness is ≤ 0.5.

For GUUCCGUUGGCGUCAUGGUAAAGCGUCUCCCUCCUAAGGAGAAGACUGCGGGUUCGAGUCCCGUACCGAACG [A14C C22A G67C], which yeast fitness is on record?
The yeast fitness was ≤ 0.5.

With GUUCCGUUGGCGUCAUGGUAACGCGUCUCCCUCCUAAGGAGAAGUCUGCGGGUUCGAGUCCCGUACGGAACG [A14C A45U] as the variant, how does the yeast fitness read?
Its yeast fitness is 0.717.

For GUUCCGUUGGCGUCAUGGUAACGGGUCUCCCUCCUAAGGAGAAGACUGCGGCUUUGAGUCCCGUAUGGAACG [A14C C24G G52C C55U C66U], which yeast fitness is on record?
The yeast fitness was ≤ 0.5.

Which yeast fitness does the source give for GUUCCGUUGGCGUCAUGGUAACGCGUCUCCCUCCUAAGGAGAAGACUGCGGGUUCGAGUCCCGUACGGAUCG [A14C A70U] here?
The yeast fitness was 0.679.

For GUUCCGUUGGCGUCAUGGUAACGCGUCUCCCUCCUAAGGAGAAGACUGCGGGUUCGAGUCCCGUACGGACCG [A14C A70C], which yeast fitness is on record?
The yeast fitness was 0.684.

Which yeast fitness does the source give for GUUCCGUUGGCGUCAUGGUAACGGGUCUCCCUCCUAAGGAGAAGCCUGCGGGUUCGAGCCUCGUACGGAACG [A14C C24G A45C U59C C61U] here?
The yeast fitness was ≤ 0.5.

With GUUCCGUUGGCGUCAUGGUAACGCGUGUCGCUCCUAACGAGAAGACUGCGGGUUCGAGUCCCGUACGGAACG [A14C C27G C30G G38C] as the variant, how does the yeast fitness read?
The yeast fitness was ≤ 0.5.

With GUUCCGUUGGCGUCAUGGUAACGGGACUCCCUCCUGAGGUGAUGACUGCGGGUUCGAGUCCCGUACGGAACG [A14C C24G U26A A36G A40U A43U] as the variant, how does the yeast fitness read?
The yeast fitness was ≤ 0.5.

Which yeast fitness does the source give for GUUCCGUUGGCGUCAUGGUAACGCGUCUCGCUCCUAAGGAGAAGAUUACGGGUGCGAGUCCCGUACGGAACG [A14C C30G C46U G48A U54G] here?
The yeast fitness was ≤ 0.5.

For GUUCCGUUGGCGUCAUGGUAAUGUGUCUCCCUCCUAGGGAGAAGACUGCGGGUUCGAGUCCCGUACGGAACG [A14C C22U C24U A37G], which yeast fitness is on record?
The yeast fitness was ≤ 0.5.

Which yeast fitness does the source give for GUUCCGUUGGCGUCAUGGUAACGGGUCUCCCUCCUAAGGAGAAGACUGCGGGUUCGAGUCCCGUACGGAACG [A14C C24G] here?
Its yeast fitness is 0.579.

Which yeast fitness does the source give for GUUCCGUUGGCGUCAUGGUAACGCGUAUCCAUCCUAAGGAGAAGACUGCGGGUUCGAGUCCCGUACGGAUCG [A14C C27A C31A A70U] here?
The yeast fitness was ≤ 0.5.

With GUUCCGUUGGCGUCAUGGUAACGCGUGUCCCUCCUAAGGAGAAGACUGCGGGUUCGAGUACCGUUCGGAACG [A14C C27G C60A A65U] as the variant, how does the yeast fitness read?
The yeast fitness was ≤ 0.5.

Which yeast fitness does the source give for GUUCCGUUGGCGUCAUGGUAACGCGUCUACCUCCUAAGGAGAAGACUGCGGGUUCGAGUCCCGUACGGAACG [A14C C29A] here?
Its yeast fitness is 0.596.

Which yeast fitness does the source give for GUUCCGUUGGCGUCAUGGUAACGCGUCUUCCUCCUAAGGAGAAGAAUGCGGGUUCGAGUCCCGUACGGAACG [A14C C29U C46A] here?
Its yeast fitness is ≤ 0.5.

With GUUCCGUUGGCGUCAUGGUAACGCGUAUCCCUCCUAAGGAGAAGACUGCGGGUACGAGUCCCGUACGGGACG [A14C C27A U54A A69G] as the variant, how does the yeast fitness read?
Its yeast fitness is 0.647.

Which yeast fitness does the source give for GUUCCGUUGGCGUCAUGGUAACGCGUGUCCCUCCUAAGGAGAAGAGUGCGGGUUCGGGUCCCGUGCGGAACG [A14C C27G C46G A57G A65G] here?
Its yeast fitness is ≤ 0.5.

With GUUCCGUUGGCGUCAUGGUAAGGCGGCUCCCUCCUAAGGAGAAGACUGCGGGUUCGAGUCCCGUACGGAACG [A14C C22G U26G] as the variant, how does the yeast fitness read?
The yeast fitness was ≤ 0.5.

Source: the RNAGym collection of RNA variant scans (doi:10.1126/science.aae0568)
